In brackets after ≈: the same amount, converted by molar mass. Activity calls are given as the source filed them. The rule behind the calls is not given here.
How the values were obtained:
[1] = Antioxidant activity assessed as Fe (II) equivalent of (TPTZ)2Fe3+ reducing activity after 4 mins by FRAP assay; assay type: functional
Method in brief: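 FRAP reagent made from TPTZ and FeCl₃ in aqueous acetate buffer. Reagent and diluted sample mixed in a cuvette; absorbance of the blue Fe²⁺ complex at 593 nm read exactly 4 min later at 25.0 °C. Four or five sample concentrations tested. Slope of absorbance vs concentration divided by the FeSO₄ standard slope gives activity in mmol equiv Fe²⁺.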

[2] = Antioxidant activity assessed as resorcinol equivalent of peroxy radical scavenging activity at pH 2.2 by BR assay; assay type: functional
Method in brief: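 Briggs-Rauscher oscillating reaction thermostated at 25.0 °C. The resorcinol standard line was checked before each series. Relative antioxidant activity is taken from the sample and resorcinol concentrations that give the same effect.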

Staphylococcus aureus = assay: Antibacterial activity against methicillin-resistant Staphylococcus aureus clinical isolates from cystic fibrosis patients assessed as growth inhibition by CLSI broth microdilution method
[3] = system: Radical scavenging activity; assay: Antioxidant activity assessed as trolox equivalent of DPPH radical scavenging activity after 15 mins by spectroscopic analysis; assay type: functional
Method in brief: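 Absorbance at 515 nm of methanolic DPPH radical read before (A₀) and 15 min after (Af) adding sample. Inhibition % = (1 − Af/A₀) × 100. Plots of % inhibition vs concentration were fitted with lines through the origin and compared with the Trolox standard.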

[4] = Antioxidant activity assessed as trolox equivalent of ABTS radical scavenging activity at pH 7.4 after 6 mins by TEAC assay; assay type: functional
Method in brief: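 ABTS radical cation preformed with K₂S₂O₈ in PBS, pH 7.4. Diluted radical solution mixed with sample dissolved in DMSO; absorbance at 734 nm read exactly 6 min later at 30.0 °C. A DMSO blank was run, and the Trolox standard was treated the same way and checked before each series. Activity is given as a ratio to Trolox with its standard error.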

[5] = Antioxidant activity of the compound by voltammetric analysis; assay type: functional
[6] = system: Radical scavenging activity; assay: Antioxidant activity assessed as trolox equivalent of DPPH radical scavenging activity by spectroscopic analysis; assay type: functional

Molecule	Activity [1]	Activity [2]	MIC50 (Staphylococcus aureus)	MIC90 (Staphylococcus aureus)	Activity [3]	Activity [4]	MIC (Staphylococcus aureus)	Activity [5]	Activity [6]
CSN1C(=O)[C@H]([C@@H](C)OC(=O)c2ccc(O)c(O)c2)[C@H]1OC(C)=O	1.91 mmol	0.38 µM	128 µg/mL (≈ 360 µM)	> 128 µg/mL	1.96 mmol	1.23 mmol			
CSN1C(=O)C[C@@H]1OC(C)=O	inactive	inactive	32 µg/mL (≈ 183 µM)	64 µg/mL (≈ 365 µM)	inactive	inactive	32 µg/mL (≈ 183 µM)		
CC(=O)SC1CC(=O)N1 (stereo not drawn)	inactive	inactive	32 µg/mL (≈ 220 µM)	64 µg/mL (≈ 441 µM)	inactive	inactive		inactive	
O=C1O[C@H]([C@@H](O)CO)C(O)=C1O									1100 µM
CSN1C(=O)[C@H]([C@@H](C)OC(=O)/C=C/c2ccc(O)c(O)c2)[C@H]1OC(C)=O	1.98 mmol	1.95 µM	64 µg/mL (≈ 168 µM)	64 µg/mL (≈ 168 µM)	1.23 mmol	0.98 mmol			
CCOCOc1c(OC)cc(C(=O)O[C@H](C)[C@H]2C(=O)N(SC)[C@@H]2OC(C)=O)cc1OC	inactive	0.7 µM			inactive	inactive			
CSN1C(=O)CC1SC(C)=O (stereo not drawn)	inactive	inactive	16 µg/mL (≈ 83.6 µM)	32 µg/mL (≈ 167 µM)	inactive	inactive	16 µg/mL (≈ 83.6 µM)		
COc1cc(C(=O)O[C@H](C)[C@H]2C(=O)N(SC)[C@@H]2OC(C)=O)cc(OC)c1O	0.19 mmol	1.8 µM	64 µg/mL (≈ 160 µM)	128 µg/mL (≈ 320 µM)	0.0091 mmol	0.037 mmol			
CC(O[Si](C)(C)C(C)(C)C)[C@H]1C(=O)N/C1=C\C(=O)Sc1ccccc1 (stereo partly drawn)								inactive	
CSN1CCC1=O								inactive	
CO/N=C(\C(=O)N[C@@H]1C(=O)N2C(C(=O)O)=C(CSc3nc(=O)c(O)nn3C)CS[C@H]12)c1csc(N)n1 [CEFTRIAXONE]			8 µg/mL (≈ 14.4 µM)	> 128 µg/mL					
CO/N=C(\C(=O)N[C@@H]1C(=O)N2C(C(=O)O)=C(COC(C)=O)CS[C@H]12)c1csc(N)n1 [CEFOTAXIME]			128 µg/mL (≈ 281 µM)	> 128 µg/mL					
VITAMIN E									500 µM
CSN1C(=O)[C@H]([C@@H](C)O)[C@H]1SC(C)=O	inactive	inactive	64 µg/mL (≈ 272 µM)	128 µg/mL (≈ 544 µM)	inactive	inactive			
CSN1C(=O)[C@H]([C@@H](C)O)[C@H]1OC(C)=O	inactive	inactive	64 µg/mL (≈ 292 µM)	> 128 µg/mL	inactive	inactive			

Source: ChEMBL document CHEMBL2311373, “Monocyclic β-lactams as antibacterial agents: facing antioxidant activity of N-methylthio-azetidinones” (2013)
